Apaf-1 act = activates human Apaf-1 apoptosome; O14727; Apaf-1 apoptosome caspase-3 activation, DEVD-Rh110 fluorescence; stronger effect = lower value; activity change, negative = activation, % at 20 µM; 330,000 tested, 0.31% active; AID 489031;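 active = activity change at or below -40% at 20 µM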
Target sequence (O14727 whole entry, looked up): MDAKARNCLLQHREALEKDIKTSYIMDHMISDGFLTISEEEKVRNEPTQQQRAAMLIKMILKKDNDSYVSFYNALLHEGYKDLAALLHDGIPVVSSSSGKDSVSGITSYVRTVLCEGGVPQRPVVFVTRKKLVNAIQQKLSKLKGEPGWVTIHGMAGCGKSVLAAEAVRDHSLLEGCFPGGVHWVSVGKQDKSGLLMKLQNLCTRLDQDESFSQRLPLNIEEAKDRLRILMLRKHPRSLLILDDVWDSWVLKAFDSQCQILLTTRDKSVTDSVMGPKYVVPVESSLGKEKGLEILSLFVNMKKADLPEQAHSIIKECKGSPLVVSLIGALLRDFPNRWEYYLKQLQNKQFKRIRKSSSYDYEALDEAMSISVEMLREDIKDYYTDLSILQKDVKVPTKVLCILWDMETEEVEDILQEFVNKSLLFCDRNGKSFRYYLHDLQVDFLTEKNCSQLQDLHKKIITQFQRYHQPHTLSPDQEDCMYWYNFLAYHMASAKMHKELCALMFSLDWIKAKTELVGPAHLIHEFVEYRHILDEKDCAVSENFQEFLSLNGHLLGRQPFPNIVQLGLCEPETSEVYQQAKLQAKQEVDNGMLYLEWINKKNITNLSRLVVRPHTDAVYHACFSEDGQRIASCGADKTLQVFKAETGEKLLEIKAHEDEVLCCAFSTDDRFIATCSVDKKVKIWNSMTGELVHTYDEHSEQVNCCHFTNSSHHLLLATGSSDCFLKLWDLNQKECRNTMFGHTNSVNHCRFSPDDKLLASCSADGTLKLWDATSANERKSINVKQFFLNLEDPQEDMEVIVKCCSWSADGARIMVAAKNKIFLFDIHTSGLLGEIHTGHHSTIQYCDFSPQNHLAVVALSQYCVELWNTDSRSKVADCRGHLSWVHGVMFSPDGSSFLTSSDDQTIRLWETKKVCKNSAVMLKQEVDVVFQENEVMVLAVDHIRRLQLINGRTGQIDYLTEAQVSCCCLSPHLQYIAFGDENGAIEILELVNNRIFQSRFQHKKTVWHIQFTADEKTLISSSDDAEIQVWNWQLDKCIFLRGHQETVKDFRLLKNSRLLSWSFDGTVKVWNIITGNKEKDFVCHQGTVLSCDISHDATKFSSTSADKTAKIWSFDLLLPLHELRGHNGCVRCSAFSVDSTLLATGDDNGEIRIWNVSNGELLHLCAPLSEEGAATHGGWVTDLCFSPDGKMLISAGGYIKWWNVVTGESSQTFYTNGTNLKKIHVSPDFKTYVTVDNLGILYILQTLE
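Material: reconstituted apoptosome of Apaf-1, cytochrome c, caspase-9, procaspase-3; times: 30 min preincubation, 50 min reaction, room temperature; measured by: fluorescence, 540 nm emission, 480 nm excitation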
Rh110 interf act = interferes with Rh110 fluorescence, flagging false Apaf-1 activators | fluorescence interference (activity change), % at 20 µM, hits read low | AID 504616 | shares compounds with Apaf-1 act | 980 tested, under 10 active | Rh110 fluorescence interference, quenched caspase reaction, Ex480/Em540;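 active = mean activity change at or below -40% when tested at 20 µM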
Apaf-1 act conf2 = Apaf-1 (human) activation, single-dose confirmed | shares compounds with Apaf-1 act | reconstituted apoptosome caspase-3 activity, DEVD-Rh110 fluorescence; stronger effect = lower value | activity change, negative = activation, % at 20 µM | 980 tested, 5% active | AID 504617;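 active = mean activity change at or below -40%, meaning activation of 40% or more, at 20 µM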
* marks the source's active call; other numbers are inactive results. Only a sample is shown.

SMILES | Apaf-1 act | others
O=[N+]([O-])c1cc([N+](=O)[O-])c2nonc2c1Nc1ccc(O)cc1 | 74
CCOC(=O)c1c2ccc(OCC(=O)NN)cc2n2ccccc12 | 42
Nc1cccc2nsnc12 | 68
Cc1ccc(N2CC(C(=O)N3CCC(C(=O)Nc4nnc(C(C)(C)C)s4)CC3)CC2=O)cc1 (stereo not drawn) | -384* | Rh110 interf act=10;Apaf-1 act conf2=12
COC(=O)C1=C(C)N(Cc2ccccc2)C(=NCc2ccc(OC)cc2)N[C@H]1c1ccccc1 | 51
COc1ccc(-n2nc(C(=O)NCC(=O)NC3CCCCCC3)c3ccccc3c2=O)c(OC)c1 | 48
O=C(c1ccc(S(=O)(=O)N2CCCC2)cc1)N(c1ccccc1)C1C=CS(=O)(=O)C1 (stereo not drawn) | -56* | Rh110 interf act=5;Apaf-1 act conf2=10
CCCCCOC(=O)c1c(N)n(CCOC)c2nc3ccccc3nc12 | 94
CCOC(=O)c1c(C)oc2c1C(=O)c1ccccc1C2=O | 69
CC(OC(=O)c1ccc(-n2cnnn2)cc1)C(=O)Nc1ccccc1F (stereo not drawn) | -229* | Rh110 interf act=11;Apaf-1 act conf2=13
CC(C)=CCC1=C(OCC(=O)O)C(=O)c2ccccc2C1=O | 95
COc1cccc(/C=N/NC(=O)CCn2nnc3ccccc32)c1 | -70* | Rh110 interf act=1;Apaf-1 act conf2=6
O=C(NCCNc1ccc2ccccc2c1)c1cccn2c(=O)c3sccc3nc12 | 51
COc1ccc(C(=O)NCCc2nnc3ccc(SCC(=O)NCCc4ccc(OC)c(OC)c4)nn23)cc1 | -410* | Rh110 interf act=-4;Apaf-1 act conf2=9
O=C(N/C(=C\c1ccccc1Cl)C(=O)N1CCOCC1)c1ccc([N+](=O)[O-])cc1 | -309* | Rh110 interf act=9;Apaf-1 act conf2=9
CC(C)C(=O)NC(c1cccs1)c1cc([N+](=O)[O-])c2cccnc2c1O (stereo not drawn) | 68
COc1ccc(C(=O)N(C)C(C)c2ccon2)cc1OC1CCN(C(C)C)CC1 (stereo not drawn) | -315* | Rh110 interf act=13;Apaf-1 act conf2=14
CCCCCCCCCCCCCCCCn1cc[n+](C)c1 | 80
COCc1cc(=O)[nH]c(Sc2c(-c3ccccc3)c3ccc(Cl)cc3[nH]c2=O)n1 | -49* | Rh110 interf act=10;Apaf-1 act conf2=11
Cc1ccc(-c2nc3ncccn3c2NC(=O)C2CC2)cc1 | -52* | Rh110 interf act=0;Apaf-1 act conf2=13
Fc1cccc(CCN2CCNC[C@H]2Cc2cccc3ccccc23)c1 | 43
CC1(C)CNc2cc(N)ccc2S1 | 50
CC(Oc1cccc(Cl)c1)C(=O)Nc1cc(S(=O)(=O)N2CCOCC2)ccc1N1CCCCC1 (stereo not drawn) | 48
CN1c2ccccc2C(C)(C)C12C=Nc1c(cc(N3CCOCC3)c3ccccc13)O2 (stereo not drawn) | 69
O=C(c1ccc2ncsc2c1)N1CCCC(C(F)(F)F)C1 (stereo not drawn) | 42
SMILES | Apaf-1 act | others
Cc1ccc(C)c(-n2ccnc2SCC(=O)O)c1 | -465* | Rh110 interf act=-11;Apaf-1 act conf2=8
C=CCOc1c(Cl)cc(CNc2ccc(N(C)C)cc2)cc1OC | 64
CC(C)(C)c1cc(C(=O)N2CCN(c3ncccn3)CC2)ccn1 | -50* | Rh110 interf act=5;Apaf-1 act conf2=14
Nc1nc2ccc(OC(F)(F)F)cc2s1 | -1
Cc1coc2c1C(=O)C(=O)c1c-2ccc2c1CCCC2(C)C | 77
CCCCCn1c(N2CCC(Cc3ccccc3)CC2)nc2c1c(=O)[nH]c(=O)n2C | 46
CC(=O)c1ccc(OCC(=O)NCC(c2ccco2)N2CCCCC2)cc1 (stereo not drawn) | -44* | Rh110 interf act=7;Apaf-1 act conf2=13
O=C(N/N=C1\C/C(=N\NC(=O)c2ccncc2)c2ccccc21)c1ccncc1 | 93
COc1ccc(OC)c(S(=O)(=O)Oc2ccc(N)c3ccccc23)c1 | 69
CCc1ccc2nc(N(CCCN(C)C)C(=O)c3ccc(S(=O)(=O)N(C)C4CCCCC4)cc3)sc2c1 | 54
NC(N)=N/N=C/c1ccc(OCc2ccccc2Cl)cc1 | 43
C=CCC[C@@H](Cc1ccc(F)cc1)C(=O)OC[C@@H]1CCCN1C(=O)[C@H](CC=C)CC(=O)N[C@H](CO)Cc1ccccc1 | 43
Cc1ccc(S(=O)(=O)N2CCN(C(=O)CCOc3cc(C)ccc3C)CC2)cc1 | 40
Cc1cc(N(CCO)CCO)ccc1N=Nc1cc(F)ccc1F | 40

High-throughput results as filed in PubChem.
